Here are results for eleven compounds from ChEMBL document CHEMBL4118259, “Synthesis of sulfadiazinyl acyl/aryl thiourea derivatives as calf intestinal alkaline phosphatase inhibitors, pharmacokinetic properties, lead optimization, Lineweaver-Burk plot evaluation and binding analysis” (Bioorg Med Chem, 2018).

Calls of active or inactive are those of the source. The rule behind the calls is not given here.

This assay is described as follows: Antioxidant activity assessed as DPPH radical scavenging activity at 100 ug/ml measured after 30 mins. It is filed as functional. The gist of the method:
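DPPH radical scavenging with compounds at 100 µg/mL; mixture incubated at room temperature for 30 min, absorbance read at 517 nm; ascorbic acid as reference inhibitor; percentage activity given as mean ± SEM.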

For the compound `O=C(NC(=S)Nc1ccc(S(=O)(=O)Nc2ncccn2)cc1)c1ccc(Cl)cc1`, the outcome was inactive.

Turning to `CCCCCCCC(=O)NC(=S)Nc1ccc(S(=O)(=O)Nc2ncccn2)cc1`, the result was inactive.

Turning to `CCCCCCC(=O)NC(=S)Nc1ccc(S(=O)(=O)Nc2ncccn2)cc1`, the outcome was inactive.

For `CC(=O)NC(=S)Nc1ccc(S(=O)(=O)Nc2ncccn2)cc1`, the outcome was inactive.

Consider `O=C(NC(=S)Nc1ccc(S(=O)(=O)Nc2ncccn2)cc1)c1cc([N+](=O)[O-])cc([N+](=O)[O-])c1`, for which the result was Active.

`CCCC(=O)NC(=S)Nc1ccc(S(=O)(=O)Nc2ncccn2)cc1`: the outcome was inactive.

As for `O=C(NC(=S)Nc1ccc(S(=O)(=O)Nc2ncccn2)cc1)c1ccccc1Cl`, the outcome was inactive.

In the case of `COc1ccc(C(=O)NC(=S)Nc2ccc(S(=O)(=O)Nc3ncccn3)cc2)cc1`, the result was inactive.

For `O=C(NC(=S)Nc1ccc(S(=O)(=O)Nc2ncccn2)cc1)c1ccc(F)cc1`, the outcome was inactive.

Regarding `O=C(NC(=S)Nc1ccc(S(=O)(=O)Nc2ncccn2)cc1)c1ccc(Cl)cc1Cl`, the result was Active.

For the compound `O=C1O[C@H]([C@@H](O)CO)C(O)=C1O`, the result was Active.
